The test system of series [1] is Mus musculus. Put plainly: Increase in plasma ALT level in CCl4-induced BALB/c mouse model of liver fibrosis at 2 mg/ml, po administered every 2 day for 6 weeks. It counts as ADME, organism-based. As to conditions: in vivo. The procedure, abridged: (§1)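 Female BALB/c mice given CCl4 i.p. (1 mL/kg of 25% CCl4 in olive oil) twice weekly for 6 weeks, killed 48 h after the last dose. The 2 mg/mL treatment was given in drinking water ad libitum, changed every second day, for 6 weeks (n=15). ALT and AST were measured in plasma.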

Series [2] deals with Mus musculus. In words: Antifibrotic activity in CCl4-induced BALB/c mouse model of liver fibrosis assessed as liver fibrosis area at 2 mg/ml, po administered every 2 day for 6 weeks by picro-sirius red staining based microscopy. It counts as functional, organism-based. The procedure, abridged:
(§2)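 Female BALB/c mice given CCl4 i.p. (1 mL/kg of 25% CCl4 in olive oil) twice weekly for 6 weeks, killed 48 h after the last dose. The 2 mg/mL treatment was given in drinking water ad libitum, changed every second day, for 6 weeks (n=15). One liver lobe was formalin-fixed and stained for Picro Sirius Red or α-SMA. Slides were scanned at 20X. Fibrotic area is given as % of total liver area, mean ± SEM. One-way ANOVA with Dunnett's test vs CCl4 + vehicle.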

Series [3] has as its system Mus musculus. In words: Antifibrotic activity in CCl4-induced BALB/c mouse model of liver fibrosis assessed as reduction in liver fibrosis area at 2 mg/ml, po administered every 2 day for 6 weeks by alpha-SMA staining based microscopy. It counts as functional, organism-based. The essentials: as §2
The next series deals with T1, Protein-lysine 6-oxidase (Bos taurus, UniProt P33072).
T1 sequence (P33072 whole entry): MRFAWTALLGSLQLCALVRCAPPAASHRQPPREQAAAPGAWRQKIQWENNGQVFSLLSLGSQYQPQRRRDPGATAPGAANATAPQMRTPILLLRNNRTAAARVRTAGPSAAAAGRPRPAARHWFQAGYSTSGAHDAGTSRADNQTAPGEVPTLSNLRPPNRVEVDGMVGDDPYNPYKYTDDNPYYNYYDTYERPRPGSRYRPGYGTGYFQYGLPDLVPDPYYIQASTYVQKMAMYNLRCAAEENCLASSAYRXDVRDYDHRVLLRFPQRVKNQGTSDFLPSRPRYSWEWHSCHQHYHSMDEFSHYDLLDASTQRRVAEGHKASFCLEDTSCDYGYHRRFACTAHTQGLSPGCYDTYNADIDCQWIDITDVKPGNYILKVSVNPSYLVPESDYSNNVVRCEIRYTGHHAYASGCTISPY
In words: Inhibition of LOX in bovine aorta using putrescine as substrate preincubated with enzyme for 30 mins followed by substrate addition and measured every 2.5 mins for 30 mins by Amplex-Red oxidation assay. It counts as tissue-based. As to conditions: read-out: pIC50 (converted). The procedure, abridged:
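LOX extracted from calf aorta after PBS washing with 4 M urea/50 mM borate pH 8.2, concentrated on 10 kDa filters into 1.2 M urea/borate with protease inhibitors. Preincubated 30 min at 37 °C with compound, then Amplex Red/HRP with 10 mM putrescine; fluorescence read every 2.5 min for 30 min.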

For series [4], the system named is Mus musculus. In words: Increase in plasma AST level in CCl4-induced BALB/c mouse model of liver fibrosis at 2 mg/ml, po administered every 2 day for 6 weeks. It counts as ADME, organism-based. As to conditions: in vivo. The essentials:
as §1

Series [5] has as its system Mus musculus. In words: Antifibrotic activity in bleomycin-induced C57BL/6 mouse model of lung fibrosis assessed as reduction in Ashcroft score at 50 mg/kg, ip administered on day 7 to 27 and measured on day 28 by H and E staining based microscopy. It counts as functional. As to conditions: C57BL/6, ip. The essentials: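 Female C57BL/6 mice, 6-8 weeks old, under isoflurane received intranasal bleomycin sulphate 0.05 U/mouse in PBS; controls got PBS. Once-daily i.p. treatment days 7-27, n=12/group; imatinib 50 mg/kg i.p. as comparator. Sacrifice at day 28; lung fibrosis scored by Ashcroft score.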

The subject of series [6] is Mus musculus. In words: Effect on plasma AST level in CCl4-induced BALB/c mouse model of liver fibrosis at 50 mg/kg, po administered for 6 weeks. It counts as ADME, organism-based. The settings on record: in vivo, 1008 h. The procedure, abridged:
(§3)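 CCl4 liver fibrosis in female BALB/c mice: CCl4 i.p. (1 mL/kg 25% in olive oil) twice weekly for 6 weeks, sacrifice 48 h after final injection. Oral once-daily dosing weeks 1-6 or weeks 4-6; imatinib 50 mg/kg daily weeks 1-6. ALT and AST measured in plasma.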

Series [7] has as its system Mus musculus. Put plainly: Effect on plasma ALT level in CCl4-induced BALB/c mouse model of liver fibrosis at 50 mg/kg, po administered for 6 weeks. It counts as ADME, organism-based. As to conditions: in vivo, 1008 h. The essentials:
as §3

Series [8] deals with Mus musculus. Put plainly: Antifibrotic activity in CCl4-induced BALB/c mouse model of liver fibrosis assessed as reduction in liver fibrosis area at 50 mg/kg, po administered for 6 weeks by alpha-SMA staining based microscopy. It counts as functional, organism-based. The essentials: (§4)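 Female BALB/c mice given CCl4 i.p. (1 mL/kg of 25% CCl4 in olive oil) twice weekly for 6 weeks; sacrificed 48 h after last dose. Test articles oral, once daily: prophylactic weeks 1-6 or therapeutic weeks 4-6; imatinib control 50 mg/kg daily weeks 1-6. One formalin-fixed liver lobe stained for Picro Sirius Red and α-SMA; fibrotic area as % of total liver area; mean ± SEM, one-way ANOVA with Dunnett's test.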

Series [9] deals with Mus musculus. Put plainly: Antifibrotic activity in CCl4-induced BALB/c mouse model of liver fibrosis assessed as liver fibrosis area at 50 mg/kg, po administered for 6 weeks by picro-sirius red staining based microscopy. It counts as functional, organism-based. The procedure, abridged: as §4
Series [10] in a line: Time during which plasma concentration exceed invitro IC50 for recombinant human LOXL2 in BALB/c mouse administered with (Z)-Ethyl1-(4-Amino-2-fluorobut-2-en-1-yl)-3-(3-(N,N-dimethylsulfamoyl)phenyl)-2-methyl-1H-indole-5-carboxylate Hydrochloride at 20 mg/kg, po administered via gavage by HPLC-MS/MS analysis. It counts as ADME, organism-based. The settings on record: in vivo.

For series [11], the target named is T2, Amine oxidase [copper-containing] 3 (Homo sapiens, UniProt Q16853).
T2 sequence (Q16853 whole entry): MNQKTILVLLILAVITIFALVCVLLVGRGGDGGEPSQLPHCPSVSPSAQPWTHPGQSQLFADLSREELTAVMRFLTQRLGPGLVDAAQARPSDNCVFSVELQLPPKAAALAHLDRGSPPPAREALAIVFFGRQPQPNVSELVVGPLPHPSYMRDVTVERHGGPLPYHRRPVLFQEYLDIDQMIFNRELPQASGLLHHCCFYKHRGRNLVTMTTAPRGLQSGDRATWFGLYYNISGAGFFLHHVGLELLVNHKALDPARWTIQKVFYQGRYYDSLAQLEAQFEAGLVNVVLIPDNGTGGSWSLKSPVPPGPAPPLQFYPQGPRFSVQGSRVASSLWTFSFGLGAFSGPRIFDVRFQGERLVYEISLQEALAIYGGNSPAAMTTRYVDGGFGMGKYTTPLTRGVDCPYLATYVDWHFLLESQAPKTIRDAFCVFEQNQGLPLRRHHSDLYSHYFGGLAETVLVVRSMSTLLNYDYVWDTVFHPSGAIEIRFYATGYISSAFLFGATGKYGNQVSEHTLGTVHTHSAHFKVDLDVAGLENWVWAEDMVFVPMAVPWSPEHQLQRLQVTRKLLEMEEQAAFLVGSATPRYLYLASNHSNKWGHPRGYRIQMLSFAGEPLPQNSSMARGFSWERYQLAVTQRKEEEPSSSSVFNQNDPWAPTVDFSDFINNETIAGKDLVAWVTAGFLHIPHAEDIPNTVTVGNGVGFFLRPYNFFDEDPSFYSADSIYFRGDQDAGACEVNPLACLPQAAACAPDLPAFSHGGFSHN
In words: Inhibition of recombinant human SSAO using benzylamine as substrate preincubated with enzyme for 30 mins followed by substrate addition and measured every 2.5 mins for 30 mins by Amplex-Red oxidation assay. As to conditions: read-out: pIC50 (converted).

The test system of series [12] is SSAO/plasma amine oxidase. In words: Metabolic stability of the compound in dog plasma assessed as SSAO/plasma amine oxidase-mediated compound oxidation by measuring parent compound remaining after 1 hr. It counts as ADME, Canis lupus familiaris. The settings on record: read-out: Stability. The procedure, abridged: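 Compound incubated in dog plasma; percentage of parent compound remaining measured after 1 hour.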

Series [13] deals with T3, Amine oxidase [flavin-containing] B (Homo sapiens, UniProt P27338).
T3 sequence (P27338 whole entry): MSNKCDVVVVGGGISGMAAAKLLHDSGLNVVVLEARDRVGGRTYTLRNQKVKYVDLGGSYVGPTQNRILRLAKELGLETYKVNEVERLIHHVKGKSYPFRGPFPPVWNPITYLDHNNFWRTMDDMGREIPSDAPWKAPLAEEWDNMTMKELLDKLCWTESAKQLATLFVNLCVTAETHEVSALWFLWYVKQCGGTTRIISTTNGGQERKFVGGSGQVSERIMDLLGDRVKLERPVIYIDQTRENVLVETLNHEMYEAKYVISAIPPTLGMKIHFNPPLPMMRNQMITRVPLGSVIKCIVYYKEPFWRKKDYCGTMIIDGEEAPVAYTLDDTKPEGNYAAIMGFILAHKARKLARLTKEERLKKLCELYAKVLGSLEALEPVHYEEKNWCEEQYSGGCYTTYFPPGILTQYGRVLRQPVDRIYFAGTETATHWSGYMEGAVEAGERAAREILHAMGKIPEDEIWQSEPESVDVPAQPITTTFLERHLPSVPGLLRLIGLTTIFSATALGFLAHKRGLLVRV
Put plainly: Inhibition of recombinant human MAOB expressed in baculovirus infected in BTI cells using benzylamine as substrate preincubated with enzyme for 30 mins followed by substrate addition and measured every 2.5 mins for 30 mins by Amplex-Red oxidation assay. The settings on record: human, 0.5 h.

The target of a further series is T4, Lysyl oxidase homolog 2 (Homo sapiens, UniProt Q9Y4K0).
T4 sequence (Q9Y4K0 whole entry): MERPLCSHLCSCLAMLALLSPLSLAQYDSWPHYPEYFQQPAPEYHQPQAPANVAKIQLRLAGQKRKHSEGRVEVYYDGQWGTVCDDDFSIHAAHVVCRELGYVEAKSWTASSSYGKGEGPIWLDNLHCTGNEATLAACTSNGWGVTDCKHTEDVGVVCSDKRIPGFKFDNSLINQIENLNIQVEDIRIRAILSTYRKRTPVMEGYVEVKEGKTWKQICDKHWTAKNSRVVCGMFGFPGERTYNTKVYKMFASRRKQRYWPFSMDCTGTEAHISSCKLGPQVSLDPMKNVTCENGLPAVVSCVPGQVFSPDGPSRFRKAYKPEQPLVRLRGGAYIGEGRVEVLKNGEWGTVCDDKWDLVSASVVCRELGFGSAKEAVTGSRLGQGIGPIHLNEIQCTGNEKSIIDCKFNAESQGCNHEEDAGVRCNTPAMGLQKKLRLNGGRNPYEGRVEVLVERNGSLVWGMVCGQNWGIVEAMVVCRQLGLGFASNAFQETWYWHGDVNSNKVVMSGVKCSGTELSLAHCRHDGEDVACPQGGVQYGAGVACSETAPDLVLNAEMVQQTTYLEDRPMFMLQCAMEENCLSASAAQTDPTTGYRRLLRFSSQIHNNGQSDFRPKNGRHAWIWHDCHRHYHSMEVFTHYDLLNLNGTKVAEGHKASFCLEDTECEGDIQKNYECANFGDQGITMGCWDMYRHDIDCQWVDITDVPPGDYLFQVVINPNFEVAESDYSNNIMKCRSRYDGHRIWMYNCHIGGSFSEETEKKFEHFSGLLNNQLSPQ
Put plainly: Inhibition of recombinant human C-terminal His-tagged […] (1-774 residues) expressed in mouse myeloma cells using putrescine as substrate preincubated with enzyme for 30 mins followed by substrate addition and measured every 2.5 mins for 30 mins by Amplex-Red oxidation assay. The settings on record: read-out: pIC50 (converted). The essentials:
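LOXL2 enzyme preincubated with compound for 30 min at 37 °C, then Amplex Red (120 µM) / HRP (1.5 U/mL) mix containing 5 mM putrescine added. Buffer: 1.2 M urea, 50 mM sodium borate, pH 8.2. H2O2 fluorescence (ex 565/em 590) read every 2.5 min for 30 min at 37 °C; BAPN 100 µM as positive control; n≥2.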

The nature of series [14]: Metabolic stability of the compound in dog plasma assessed as SSAO/plasma amine oxidase-mediated compound oxidation preincubated with SSAO/primary amine oxidase inhibitor, semicarbazide followed by incubation with compound and measured after 1 hr. It counts as ADME, Canis lupus familiaris.

From ChEMBL document CHEMBL4321820, “Identification and Optimization of Mechanism-Based Fluoroallylamine Inhibitors of Lysyl Oxidase-like 2/3” (J Med Chem, 2019) come the findings set out here.

Activity calls are given as the source filed them. No cut-off for these calls is given here.

Regarding `N#CCCN`, the Activity entry in the series on Mus musculus [1] and in the series with Mus musculus [4] was “Toxic” throughout. For the same molecule, the inhibition entry in the series on Mus musculus [2] is “inactive”. Also, the inhibition entry in the series with Mus musculus [3] is “Active”. Further, on Protein-lysine 6-oxidase, the IC50 is 2 µM.

Take `Cc1ccc(NC(=O)c2ccc(CN3CCN(C)CC3)cc2)cc1Nc1nccc(-c2cccnc2)n1` [IMATINIB]: the inhibition in vivo at 50 mg/kg in the series with Mus musculus [5] was in the range of 50 to 70%. Also, the Activity entry with Mus musculus [6] and in the series on Mus musculus [7] was “Non-Toxic” in each case. Also, the inhibition result in the series with Mus musculus [8] is “Active”. In the series on Mus musculus [9], the inhibition result is “inactive”.

With `Cc1c(-c2cccc(S(=O)(=O)N(C)C)c2)c2cc(C(=O)O)ccc2n1C/C(F)=C/CN`, in series [10], the “T>IC50” value is greater than 6 h.

As to `CN(C)S(=O)(=O)c1ccc(OCc2cn(C/C(F)=C/CN)nn2)c(Cl)c1.Cl`, the values for the IC50 (in series [11]; at Protein-lysine 6-oxidase; at Lysyl oxidase homolog 2) were greater than 31.6 µM, 0.794 µM and 0.02 µM, respectively. The remaining at 1 h in series [12] was 0%. The pIC50 entry in series [13] was “Not Active”. Also, in series [14], the Stability result is on record as “Stable”.

The inhibition in vivo is the percentage by which the read-out fell short of the control.
